PostGolgi ctrl: growth of the yeast control strain, post-Golgi counter-screen; efflux-deficient yeast background strain, growth absorbance A615, 16 h; inhibition, % at 10 µM; actives 5% (n = 98,000); AID 738
DAT uptake mod: human DAT dopamine uptake with cocaine, either direction. Q01959. LLC-PK1 hDAT cells, [14C]-dopamine uptake with cocaine IC80; actives deviate in either direction. B-score at 10 µM. actives 1.3% (n = 110,000). AID 449768;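 active = Z score or B-score, a plate-position-corrected score, falls beyond the plate's 99.7% confidence bounds, in either direction; inactive = both scores lie inside the 99.7% bounds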;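 also: scored against the spread of the other compound wells on the same plate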
PostGolgi yeast: growth inhibition of a yeast mutant, post-Golgi transport screen; inhibition, % at 10 µM; post-Golgi transport phenotypic cell assay; actives 0.9% (n = 98,000);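 also: yeast cells grown in 1536-well plates; yeast grown about 18 h at 30C before absorbance read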
D1 mod: allosteric modulators of human D1 dopamine receptor | actives 5.9% (n = 58,000) | AID 641 | B-score at 10 µM | P21728 | HEK293 D1, CRE-luciferase, dopamine EC30 potentiation; actives deviate in either direction;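 active = luminescence count or its row- and column-corrected plate score outside the 99.7% band of the plate's sample wells, on either side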
Target sequence (P21728 whole entry, looked up): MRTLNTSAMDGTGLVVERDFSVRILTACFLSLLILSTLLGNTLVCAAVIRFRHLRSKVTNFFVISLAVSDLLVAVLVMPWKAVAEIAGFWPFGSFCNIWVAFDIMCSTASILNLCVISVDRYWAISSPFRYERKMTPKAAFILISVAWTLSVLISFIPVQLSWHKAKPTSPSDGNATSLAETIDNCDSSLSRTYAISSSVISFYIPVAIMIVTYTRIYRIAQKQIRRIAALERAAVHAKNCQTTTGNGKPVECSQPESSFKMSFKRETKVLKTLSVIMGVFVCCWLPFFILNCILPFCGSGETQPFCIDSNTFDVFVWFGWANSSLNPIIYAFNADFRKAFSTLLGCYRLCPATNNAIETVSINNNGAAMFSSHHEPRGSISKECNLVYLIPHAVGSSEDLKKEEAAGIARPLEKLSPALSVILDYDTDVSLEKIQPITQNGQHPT
tolC growth inh: growth inhibitors of E. coli BW25113 tolC mutant | AID 573 | OD615 | growth inhibition, % at 10 µM (by protocol) | actives 2.2% (n = 65,000);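 active = growth inhibition at or above a cutoff equal to the mean over every tested compound plus 3 SD, cut at about 60% in these data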;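 also: growth measured after 20 h incubation at 37 °C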
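Assay system: tolC-deleted E. coli BW25113. Medium: kanamycin-containing LB broth (50 µg/mL). Dosing: 10 µM final, single dose. Timing: bacterial growth with compound for 20 h at 37 °C. Detection: A615 absorbance measurement. Read-out basis: growth inhibition in percent.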
Ecoli WT expand: growth inhibitors of E. coli BW25113 wild type; actives 0.15% (n = 98,000); OD600 absorbance; growth inhibition, % at 100 µM;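 active = growth inhibition above about 50% at one test dose, limit read from the data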;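 also: growth measured after 20 h incubation at 37 °C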
Starred values were filed as active, the others as inactive; . = no result shown. An excerpt weighted towards active compounds, which were near 9.3% of everything screened. Rule as the data show it, unless noted: active = inhibition above about 30%; inactive = the rest.

SMILES | PostGolgi ctrl | DAT uptake mod | PostGolgi yeast | D1 mod | tolC growth inh | Ecoli WT expand
COc1ccccc1-c1nc(C(N)=O)c2[nH]c(=O)n(-c3cccc(C)c3)c2n1 | 10 | 0.94 | 3 | 2.7 | 11 | -4
COP1(=O)C=C[C@H](N(Cc2ccccc2)S(=O)(=O)c2ccccc2[N+](=O)[O-])[C@@H](C)O1 (stereo partly drawn) | . | 1.4 | . | . | . | .
C[N+](C)(C)C(Cc1c[nH]c2ccccc12)C(=O)[O-] (stereo not drawn) | . | 0.3 | . | . | . | .
COc1ccc(Nc2nc3ccccc3nc2-n2nc(C)cc2C)cc1 | -1 | 0.03 | -5 | . | . | -2
Cn1nnc(C(O)CNCc2cccs2)n1 (stereo not drawn) | 9 | -0.0057 | -3 | 0.11 | -31 | -4
CC/C(C)=C1\SC(N2CCN(c3cccc(C(F)(F)F)c3)CC2)=NC1=O | 32* | 0.21 | 16 | . | . | 2
Cn1nnc2cc(C(=O)Nc3cccnc3)ccc21 | -7 | 0.19 | 39* | 0.42 | -4 | 4
Clc1ccc(-c2noc(CN3CCCC3)n2)cc1 | 37* | 0.071 | -1 | 0.43 | 0 | 13
CCN(CC)C(=O)CSc1nc2nc(C)cc(C)c2c(=O)[nH]1 | 7 | 0.14 | -4 | . | . | -9
Cc1c(NC(=O)c2ccccc2)c(=O)n(-c2ccccc2)n1C | . | -1.4 | . | . | . | .
COC(=O)C1=C(N)Oc2cc(C)n(Cc3ccco3)c(=O)c2C1c1cccc(Cl)c1 (stereo not drawn) | 25 | -0.41 | -3 | 0.4 | 68* | -17
CC(=O)Nc1ccc(S(=O)(=O)N2CCCCC2c2cccnc2)cc1 (stereo not drawn) | 35* | -0.52 | 1 | . | 6 | 5
O=c1oc2c3c4c(cc2cc1-c1nc2ccccc2[nH]1)CCCN4CCC3 | . | . | . | -2.7* | 14 | .
Nc1ccc(Oc2ccc3nc(-c4ccccc4)c(-c4ccccc4)nc3c2)cc1 | 56* | 0.016 | 103* | . | . | -2
Cc1ccc(-c2nc3cccnc3o2)cc1NC(=O)COc1ccc(C(C)(C)C)cc1 | 42* | 0.92 | 5 | . | . | 5
Cc1onc(-c2ccccc2)c1C(=O)Nc1nnc(N(C)Cc2ccccc2)s1 | 16 | -0.13 | 4 | 0.3 | 61* | -11
CCc1ccc(N(CC(=O)NC)S(C)(=O)=O)cc1 | 2 | -0.59 | -5 | -0.49 | -1 | 1
COC(=O)c1ccc(CSc2nc3ccccc3c(=O)n2CC(C)C)o1 | 27 | -0.12 | -1 | . | . | -2
Cc1noc(C)c1CSc1nnnn1-c1ccc(Cl)cc1 | 30* | -0.17 | 18 | -1.1 | 2 | 0
Cn1c(=O)cc(NCc2ccccc2)[nH]c1=O | -5 | 0.68 | 40* | . | -9 | 14
CCOC(=O)n1c(SCC(N)=O)nc2ccccc21 | 6 | 1.2 | -7 | . | . | 6
COc1cccc(CNn2cnnc2)c1OCc1ccc(F)cc1 | -6 | -0.18 | 11 | -4.9* | -8 | 0
COc1ccc(-c2cn3c(C)c(C(=O)N4CCc5ccccc5C4)sc3n2)cc1 | . | . | . | . | 28 | .
Cc1cc(C)cc(NC(=O)CSCc2nc3c(nnn3Cc3ccc(F)cc3)c(=O)[nH]2)c1 | . | -0.59 | . | . | . | .
CC(=O)Nc1cccc(N(C)S(C)(=O)=O)c1 | 2 | -0.72 | -2 | -0.023 | -12 | 0
O=C(Nc1ncc(Cc2cccc(Cl)c2Cl)s1)c1ccc([N+](=O)[O-])cc1 | 17 | 0.71 | 2 | . | . | -12
COC(=O)C1=C(C)N(C)C(C)=C(C(=O)OC)C1c1ccccn1 | 14 | -0.52 | -7 | -0.13 | -4 | 2
Cc1cc(N=Cc2c(O)n(-c3ccc4c(c3)OCO4)c(=O)c3ccccc23)ccn1 | 30* | -0.7 | 0 | -0.81 | -4 | -1
COc1cc2c(cc1NC(=O)CC1SC(N3CCCC3)=NC1=O)oc1ccccc12 (stereo not drawn) | 11 | -8.3* | -1 | 0.62 | 10 | -10
COc1ccc(N2C(=O)CSC2c2ccncc2)cc1 (stereo not drawn) | -13 | -7.4* | -4 | 0.23 | 5 | 4

Source: PubChem (several laboratories)
